Measured values from different studies.
Compare with care: the assays were run in different laboratories.
TYK2 JH2: Non-receptor tyrosine-protein kinase TYK2, JH2 (TYK2, Homo sapiens, UniProt P29597)
TYK2: Non-receptor tyrosine-protein kinase TYK2 (TYK2, Homo sapiens, UniProt P29597)
TYK2 JH1: Non-receptor tyrosine-protein kinase TYK2, JH1 (TYK2, Homo sapiens, UniProt P29597)

Structure (SMILES) | target | effect on | technique | concentration | remaining binding [%]
COc1ccc2c(c1)O[C@H](c1ccc(OC)c(OC)c1)C[C@@H]2NC(=O)C1(c2ccc3c(c2)OC(F)(F)O3)CC1 | TYK2 JH2 | cell-free assay | competition with immobilised ligand | 1 µM | 100
c1cnn2ncc(-c3ccnc(N4CCC45COC5)n3)c2c1 | TYK2 | binding | – | 1 µM | 66
O=C(N[C@H]1CCCCC/C=C\C2C[C@@]2(C(=O)O)NC(=O)[C@@H]2C[C@@H](Oc3ccncc3)CN2C1=O)OC1CCCC1 (stereo partly shown) | TYK2 JH1 | binding | competition with immobilised ligand | 1 µM | 98
C[C@@H]1CCN(c2nccc(-c3cnn4ncccc34)n2)C1 | TYK2 | binding | – | 1 µM | 66
FC(F)(F)Oc1cccc(-c2cnc3ccc(-c4ccncc4)nn23)c1 | TYK2 JH1 | binding | competition with immobilised ligand | 5 µM | 53
C[C@H](c1ccc(F)cc1)N(Cc1cccc(C(=O)O)c1)C(=O)c1cnc2ccccc2c1 | TYK2 JH2 | cell-free assay | competition with immobilised ligand | 1 µM | 92
COc1cnc(Nc2cccc(S(N)(=O)=O)c2)nc1N1CCN(c2ccccc2)CC1 | TYK2 JH1 | binding | competition with immobilised ligand | 1 µM | 53
O=C(c1ccc(Nc2ncc(Cl)c(-c3ccc(Cl)s3)n2)cc1)N1CCC(N2CCCC2)CC1 | TYK2 JH2 | binding | competition with immobilised ligand | 1 µM | 0.2
Cc1cnn2ncc(-c3ccnc(N(C)C)n3)c2c1 | TYK2 JH1 | cell-free assay | competition with immobilised ligand | 1 µM | 64
COc1cnc(Nc2cccc(S(N)(=O)=O)c2)nc1N1CCN(c2ccccc2)C(=O)C1 | TYK2 JH2 | binding | competition with immobilised ligand | 1 µM | 13
O=C(NCCCN1CCOCC1)c1ccc(Nc2ncc(Cl)c(-c3ccc(Cl)s3)n2)cc1 | TYK2 JH2 | binding | competition with immobilised ligand | 1 µM | 5.3
Cc1noc([C@H]2C[C@@H](c3ccc(C(F)(F)F)cc3)CN(C(=O)N3CCS(=O)(=O)C3)C2)n1 | TYK2 JH1 | cell-free assay | competition with immobilised ligand | 1 µM | 100
Nc1ncc2c(n1)-c1c([nH]c3ccc(C#CC4CC4)cc13)CCCC2 | TYK2 JH1 | binding | competition with immobilised ligand | 1 µM | 86
CN1CCN(c2ccc(Nc3nccc(-c4cccc([N+](=O)[O-])c4)n3)cc2C(F)(F)F)CC1 | TYK2 | binding | – | 10 µM | 0
COc1cc(-c2cn(C3CCc4c(F)cccc4N(CC(F)(F)F)C3=O)nn2)ccc1-n1cnc(C)c1 (stereo not shown) | TYK2 JH2 | cell-free assay | competition with immobilised ligand | 1 µM | 100
O=C(c1ccc(Nc2ncc(Cl)c(-c3cc4ccccc4s3)n2)cc1)N1CCC(N2CCCC2)CC1 | TYK2 JH1 | binding | competition with immobilised ligand | 1 µM | 7.1
CN(C)c1nccc(-c2cnn3ncccc23)n1 | TYK2 | binding | – | 1 µM | 100

Structure (SMILES) | target | effect on | technique | concentration | remaining binding [%]
CCN1CCN(Cc2ccc(C(=O)Nc3ccc(C)c(Oc4ccc5c(c4)CC(=O)N5)c3)cc2C(F)(F)F)CC1 | TYK2 JH2 | binding | competition with immobilised ligand | 1 µM | 100
C[C@H](NC(=O)c1cnc2n1[C@](C)(Cc1ccc(C#N)cc1)C(=O)N2c1cc(Cl)c(F)c(Cl)c1)C(=O)NC1(c2ccccn2)CC1 | TYK2 JH2 | cell-free assay | competition with immobilised ligand | 1 µM | 100
O=C(NCC1CCOCC1)c1n[nH]cc1NC(=O)c1c(F)cccc1F | TYK2 JH2 | binding | competition with immobilised ligand | 1 µM | 59
COc1cccc(CNC(=O)c2nc3scc(COCc4ccc(C(=O)O)cc4)c3c(=O)[nH]2)c1 | TYK2 JH2 | cell-free assay | competition with immobilised ligand | 1 µM | 79.8
CN(C)c1ncc(F)c(-c2cnn3ncccc23)n1 | TYK2 JH1 | cell-free assay | competition with immobilised ligand | 1 µM | 87
COc1ncc2cc3ccccc3nc2c1C#N | TYK2 JH1 | cell-free assay | competition with immobilised ligand | 5 µM | 69
O=C(c1ccc(Nc2nccc(-c3cc4ccccc4s3)n2)cc1)N1CCC(N2CCCC2)CC1 | TYK2 JH1 | binding | competition with immobilised ligand | 1 µM | 13
C[C@@H]1CN(c2ccc3ncc(-c4ccc5[nH]nc(C6CC6)c5c4)n3n2)C[C@H](C)O1 | TYK2 | binding | competition with immobilised ligand | 50 nM | 88
O=C(NCCCN1CCOCC1)c1ccc(Nc2nccc(-c3cc4ccccc4s3)n2)cc1 | TYK2 JH1 | binding | competition with immobilised ligand | 1 µM | 11
CC1CCCN1c1nccc(-c2cnn3ncccc23)n1 (stereo not shown) | TYK2 JH1 | cell-free assay | competition with immobilised ligand | 1 µM | 100
O=C(Nc1c[nH]nc1C(=O)NC1CCNCC1)c1cc(F)cc(F)c1 | TYK2 JH1 | binding | competition with immobilised ligand | 1 µM | 100
N[C@H]1CCN(c2nccc(-c3cnn4ncccc34)n2)C1 | TYK2 | binding | – | 1 µM | 78
CNC(=O)[C@@H]1CC[C@@H](n2c(-c3ccc4cnccc4c3)nc3ccc(C(=O)NCc4cccc(C(N)=O)c4)cc32)C1 | TYK2 JH2 | binding | competition with immobilised ligand | 1 µM | 100
Cc1cnc(Nc2ccc(C(=O)N3CCC(N4CCCC4)CC3)cc2)nc1-c1cc2ccccc2s1 | TYK2 JH1 | binding | competition with immobilised ligand | 1 µM | 6.7
COc1ccnn2ncc(-c3ccnc(N(C)C)n3)c12 | TYK2 | binding | – | 1 µM | 68
Cc1c[nH]c2nccc(Oc3c(F)cc(Nc4cc(Cl)nc(N)n4)cc3F)c12 | TYK2 JH2 | cell-free assay | competition with immobilised ligand | 0.1 µM | 89
c1cncc(-c2cccc(Nc3nccc(NC4CCCCC4)n3)c2)c1 | TYK2 JH2 | binding | competition with immobilised ligand | 10 µM | 3.8
